This note sets out measurements from ChEMBL document CHEMBL2375359, “Synthesis and antibacterial evaluation of novel pleuromutilin derivatives” (2013).

Type in all cases: functional
Test [1] deals with Staphylococcus aureus. Description: Antibacterial activity against methicillin-resistant Staphylococcus aureus at 80 ug/ml after 24 hrs by Oxford cup assay. To be noted: read-out: IZ. The gist of the method:
(§1)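 Oxford cup diffusion: clinical isolate inoculum in 0.9% saline set by McFarland standard, spread evenly on nutrient agar. Cups placed equidistant on the surface and filled with compound solutions prepared as for the agar dilution test, at several concentrations. Inhibition zone measured after 24 h at 37 °C.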

Test [2] concerns Streptococcus agalactiae. Description: Antibacterial activity against Streptococcus agalactiae after 48 hrs by agar dilution method. In a few lines: (§2)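 Agar dilution per NCCLS on clinical isolates. 2-fold serial dilutions of compound (2 mL) mixed into 18 mL hot Mueller-Hinton agar. Inoculum from blood slants, adjusted to approx. 10⁵–10⁶ cfu/mL in sterile 0.90% NaCl, then spotted onto the plates. Incubated 36.5 °C, 48 h. MIC is the lowest concentration giving complete growth inhibition. Run in triplicate at pH 7.40.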
(In agar dilution, organisms are placed on agar that contains the substance at set levels.)

The test system of test [3] is Streptococcus agalactiae. Kind of test: Antibacterial activity against Streptococcus agalactiae at 160 ug/ml after 24 hrs by Oxford cup assay. The conditions noted are these: read-out: IZ. In a few lines: (§3)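 Oxford cup diffusion with clinical isolates. Inoculum made in 0.9% saline to a McFarland standard and spread evenly on nutrient agar. Compound solutions, prepared as for the agar dilution test, were added at the stated concentration to Oxford cups set equidistant on the agar surface. Inhibition zones were measured after 24 h at 37 °C.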

Test [4] relates to Escherichia coli. Kind of test: Antibacterial activity against Escherichia coli at 320 ug/ml after 24 hrs by Oxford cup assay. To be noted: read-out: IZ. The gist of the method:
as §3

Test [5] relates to Escherichia coli. Description: Antibacterial activity against Escherichia coli at 80 ug/ml after 24 hrs by Oxford cup assay. The conditions noted are these: read-out: IZ. The gist of the method:
as §3

For test [6], the system named is Staphylococcus aureus. Description: Antibacterial activity against methicillin-resistant Staphylococcus aureus after 48 hrs by agar dilution method. In a few lines:
(§4)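 Agar dilution per NCCLS: 2-fold serial dilutions incorporated into hot Mueller-Hinton agar. Clinical isolates grown from blood slants, suspended in sterile 0.90% NaCl to about 10⁵–10⁶ cfu/mL, spotted onto plates. Incubation 36.5 °C, 48 h. MIC taken as the lowest concentration giving complete growth inhibition. Run in triplicate at pH 7.40.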

Test [7] deals with Streptococcus agalactiae. Description: Antibacterial activity against Streptococcus agalactiae at 320 ug/ml after 24 hrs by Oxford cup assay. The conditions noted are these: read-out: IZ. The gist of the method:
as §3

Test [8] relates to Staphylococcus epidermidis. Kind of test: Antibacterial activity against methicillin-resistant Staphylococcus epidermidis after 48 hrs by agar dilution method. The gist of the method: as §4
The test system of test [9] is Staphylococcus aureus. Description: Antibacterial activity against methicillin-resistant Staphylococcus aureus at 160 ug/ml after 24 hrs by Oxford cup assay. The conditions noted are these: read-out: IZ. The gist of the method: as §1
Test [10] has as its system Staphylococcus aureus. Description: Antibacterial activity against methicillin-resistant Staphylococcus aureus at 320 ug/ml after 24 hrs by Oxford cup assay. To be noted: read-out: IZ. The gist of the method:
as §1

Test [11] concerns Streptococcus agalactiae. Description: Antibacterial activity against Streptococcus agalactiae at 80 ug/ml after 24 hrs by Oxford cup assay. To be noted: read-out: IZ. In a few lines: as §3
For test [12], the system named is Staphylococcus epidermidis. Description: Antibacterial activity against methicillin-resistant Staphylococcus epidermidis at 320 ug/ml after 24 hrs by Oxford cup assay. To be noted: read-out: IZ. The gist of the method: as §1
For test [13], the system named is Escherichia coli. Kind of test: Antibacterial activity against Escherichia coli at 160 ug/ml after 24 hrs by Oxford cup assay. The conditions noted are these: read-out: IZ. In a few lines: as §3
Test [14] concerns Escherichia coli. Description: Antibacterial activity against Escherichia coli after 48 hrs by agar dilution method. The gist of the method:
as §2

Test [15] concerns Staphylococcus epidermidis. Kind of test: Antibacterial activity against methicillin-resistant Staphylococcus epidermidis at 160 ug/ml after 24 hrs by Oxford cup assay. The conditions noted are these: read-out: IZ. In a few lines:
as §1

In test [16] the test system is Staphylococcus epidermidis. Description: Antibacterial activity against methicillin-resistant Staphylococcus epidermidis at 80 ug/ml after 24 hrs by Oxford cup assay. The conditions noted are these: read-out: IZ. In a few lines:
as §1

The structures appear in SMILES notation. Values after ≈ are worked out from the molar mass of the structure shown.

One may read the MIC as the least concentration at which growth counts as inhibited. A higher MIC goes with weaker potency. As to `C=C[C@]1(C)C[C@@H](OC(=O)CSCCN(CC)CC)[C@]2(C)[C@H](C)CC[C@]3(CCC(=O)[C@H]32)[C@@H](C)[C@@H]1O` [TIAMULIN], the zone of inhibition at 80 µg/mL with Staphylococcus aureus [1] amounted to 16.5 mm; in the test on Escherichia coli [5], 15.2 mm; in the test with Streptococcus agalactiae [11] it was 11.1 mm; in test [16] it was 14.5 mm. The minimal inhibitory concentration (MIC) against Streptococcus agalactiae [2] is 2 µg/mL (≈ 4.05 µM); against Staphylococcus aureus [6] it was 0.5 µg/mL (≈ 1.01 µM); in [8], 2 µg/mL (≈ 4.05 µM); in the test on Escherichia coli [14], 2 µg/mL (≈ 4.05 µM). For the same molecule, the zone of inhibition at 160 µg/mL worked out at 11.4 mm in the test on Streptococcus agalactiae [3], 17.6 mm in the test on Staphylococcus aureus [9], 16.5 mm with Escherichia coli [13] and 15.6 mm in test [15]. In addition, the zone of inhibition at 320 µg/mL is 18.3 mm in the test with Escherichia coli [4], 12.3 mm in the test on Streptococcus agalactiae [7], 18.3 mm in the test with Staphylococcus aureus [10] and 16.4 mm in test [12].

Turning to `C=C[C@]1(C)C[C@@H](OC(=O)CSC(C)(C)CNC(=O)[C@H](N)C(C)C)[C@]2(C)[C@H](C)CC[C@]3(CCC(=O)[C@H]32)[C@@H](C)[C@@H]1O` [VALNEMULIN], the zone of inhibition at 80 µg/mL worked out at 20.4 mm with Staphylococcus aureus [1], 19.5 mm in the test with Escherichia coli [5], 12.8 mm with Streptococcus agalactiae [11] and 22.6 mm in test [16]. The minimum inhibitory concentration (MIC) was 0.5 µg/mL (≈ 0.885 µM) against Streptococcus agalactiae [2], 0.125 µg/mL (≈ 0.221 µM) against Staphylococcus aureus [6], 0.5 µg/mL (≈ 0.885 µM) in [8] and 0.5 µg/mL (≈ 0.885 µM) in the test on Escherichia coli [14]. For the same molecule, the zone of inhibition at 160 µg/mL with Streptococcus agalactiae [3] came out at 14.5 mm; in the test with Staphylococcus aureus [9], 22.9 mm; with Escherichia coli [13] it was 23.7 mm; in [15], 25.9 mm. The zone of inhibition at 320 µg/mL came out at 24.5 mm in the test on Escherichia coli [4], 15.8 mm with Streptococcus agalactiae [7], 25.8 mm in the test with Staphylococcus aureus [10] and 27.5 mm in [12].
